The values that follow come from ChEMBL document CHEMBL3259621, “Novel merosesquiterpene exerts a potent antitumor activity against breast cancer cells in vitro and in vivo” (Eur J Med Chem, 2014).

One data set has as its system T84. Put plainly: Cytotoxicity against human T84 cells after 3 days by SRB assay. In kind it is functional, cell-based. The following applies: T84, 72 h. In a few lines: (§1)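 Cells seeded in quadruplicate at 5 × 10³ cells/cm². Compound added at 24 h over increasing concentrations for 3 days. Cells fixed with cold 10% TCA, stained with 0.4% sulforhodamine B in 1% acetic acid, dye solubilized in 10 mM Tris pH 10.5, OD read at 492 nm. IC50 taken by linear interpolation of the semi-log dose-response curve. DMSO below 0.1% final.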

In another data set the test system is MCF7. The data set can be described thus: Cytotoxicity against human MCF7 cells after 3 days by SRB assay. In kind it is functional, cell-based. The following applies: MCF7, 72 h. In a few lines:
as §1

The subject of the next data set is A549. Put plainly: Cytotoxicity against human A549 cells after 3 days by SRB assay. In kind it is functional, cell-based. The conditions noted are these: A549, 72 h. In a few lines:
as §1

Data set [1] is described as follows: Cytotoxicity against mouse E0771 cells after 3 days by SRB assay. The conditions noted are these: E0771, 72 h. In kind it is functional, cell-based. The gist of the method:
(§2)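 Cells seeded at 5 × 10³ cells/cm² in quadruplicate and, after 24 h, treated with increasing concentrations for 3 days. Compounds diluted from DMSO stock, final DMSO <0.1% v/v. Cells were fixed with cold 10% TCA, stained with 0.4% sulforhodamine B in 1% acetic acid, and dye solubilised in 10 mM Tris-base pH 10.5. OD read at 492 nm. IC50 obtained by linear interpolation on a semi-log dose-response curve.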

Data set [2] can be described thus: Therapeutic index, ratio of IC50 for human CCD-18Co cells to IC50 for human HT-29 cells. Type of data set: cell-based. The conditions noted are these: CCD-18Co cells versus HT-29 cells, read-out: Ratio IC50.
Data set [3] in a line: Cytotoxicity against human MCF10A cells after 3 days by SRB assay. Type of data set: cell-based. The following applies: MCF-10A, 72 h. The gist of the method:
as §2

Data set [4] is described as follows: Therapeutic index, ratio of IC50 for human MCF10A cells to IC50 for human T47D cells. Type of data set: cell-based, MCF-10A. The conditions noted are these: MCF10A cells versus T47D cells, read-out: Ratio IC50.
A short description of data set [5]: Cytotoxicity against human CCD-18Co cells after 3 days by SRB assay. The following applies: 72 h. In kind it is cell-based. In a few lines:
as §2

The nature of data set [6]: Therapeutic index, ratio of IC50 for human MCF10A cells to IC50 for mouse E0771 cells. Type of data set: cell-based, MCF-10A. The conditions noted are these: MCF10A cells versus E0771 cells, read-out: Ratio IC50.
The subject of a further data set is MDA-MB-231. The data set can be described thus: Cytotoxicity against human MDA-MB-231 cells after 3 days by SRB assay. Type of data set: functional, cell-based. The following applies: MDA-MB-231, 72 h. The gist of the method: as §2
The nature of data set [7]: Therapeutic index, ratio of IC50 for human CCD-18Co cells to IC50 for human RKO cells. The following applies: CCD-18Co cells versus RKO cells, read-out: Ratio IC50. Type of data set: cell-based.
Data set [8] in a line: Therapeutic index, ratio of IC50 for human MCF10A cells to IC50 for human MDA-MB-231 cells. In kind it is cell-based, MCF-10A. The following applies: MCF10A cells versus MDA-MB-231 cells, read-out: Ratio IC50.
Data set [9] in a line: Therapeutic index, ratio of IC50 for human CCD-18Co cells to IC50 for human SW480 cells. Type of data set: cell-based. The conditions noted are these: CCD-18Co cells versus SW480 cells, read-out: Ratio IC50.
Another data set relates to T47D. The data set can be described thus: Cytotoxicity against human T47D cells after 3 days by SRB assay. Type of data set: functional, cell-based. The conditions noted are these: 72 h. In a few lines:
as §2

Data set [10] is described as follows: Therapeutic index, ratio of IC50 for human CCD-18Co cells to IC50 for human T84 cells. In kind it is cell-based, T84; CCD-18Co. The following applies: CCD-18Co cells versus T84 cells, read-out: Ratio IC50.
Data set [11] in a line: Therapeutic index, ratio of IC50 for human MCF10A cells to IC50 for human MCF7 cells. Type of data set: cell-based, MCF-10A. The conditions noted are these: MCF10A cells versus MCF7 cells, read-out: Ratio IC50.
A further data set has as its system SW480. The data set can be described thus: Cytotoxicity against human SW480 cells after 3 days by SRB assay. The conditions noted are these: SW480, 72 h. In kind it is functional, cell-based. In a few lines:
as §2

The test system of another data set is HT-29. The data set can be described thus: Cytotoxicity against human HT-29 cells after 3 days by SRB assay. The following applies: HT-29, 72 h. In kind it is functional, cell-based. In a few lines: as §2
A further data set has as its system RKO. The data set can be described thus: Cytotoxicity against human RKO cells after 3 days by SRB assay. Type of data set: functional, cell-based. The conditions noted are these: 72 h. In a few lines:
as §2

Take `C=C1CC[C@@H]2[C@](C)(CCC[C@]2(C)C(=O)OC)[C@H]1Cc1c(C)ccc2c1C(=O)C(OC)=CC2=O`: the IC50 in the data set with T84 was 16.7 µM; in the data set with MCF7, 16 µM; with A549 it was 17.5 µM.
Taken in the same sequence, the figures for `C=C1CC[C@@H]2[C@](C)(CCC[C@]2(C)C(=O)OC)[C@H]1Cc1c(C)ccc(C(=O)OC)c1O` were 40 µM, 45.1 µM and 27 µM.
Take `C=C1CC[C@@H]2[C@](C)(CCC[C@]2(C)C(=O)OC)[C@H]1Cc1c(C)cccc1C#N`: the IC50 stood at 23.7 µM in the data set on T84, 39.6 µM in the data set on MCF7 and 20.2 µM with A549.
Consider `C=C1CC[C@@H]2[C@](C)(CCC[C@]2(C)C(=O)OC)[C@H]1Cc1c(C)ccc(C(=O)OC)c1C(=O)OC`, for which the IC50 in the data set on T84 is 25 µM; with MCF7, 33 µM; in the data set on A549 it was 19.9 µM.
Taken in the same sequence, the figures for `C=C1CC[C@@H]2[C@](C)(CCC[C@]2(C)C(=O)OC)[C@H]1Cc1c(C)ccc2c1C(=O)C(O)=CC2=O` were 30 µM, 38.4 µM and 41.2 µM.
Regarding `O=c1[nH]cc(F)c(=O)[nH]1` [FLUOROURACIL], the IC50 in data set [1] stood at 280 nM; in [3] it was 8.06 µM; in the data set on MCF7, 2.86 µM; in data set [5], 9.26 µM; in the data set on MDA-MB-231 it was 18.1 µM; in the data set with T47D it was 10.6 µM. Further, the IC50 in the data set with SW480 is 3.69 µM; in the data set on HT-29, 2580 nM; in the data set with RKO, 4.39 µM. In addition, the selectivity ratio was determined as 3.6 in data set [2]; 0.76 in data set [4]; 28.8 in data set [6]; 2.11 in [7]; 0.44 in [8]; 2.51 in data set [9]. Moreover, the selectivity ratio in data set [10] came out at 2.76; in data set [11], 2.82.
`C=C1CC[C@@H]2[C@](C)(CCC[C@]2(C)C(=O)OC)[C@H]1Cc1c(C)cccc1C(=O)OC`: the values for the half-inhibitory concentration (IC50) in the data set with T84, in the data set with MCF7 and with A549 were 29 µM, 40.4 µM and 28.1 µM, respectively.
